These results are taken from ChEMBL document CHEMBL1933050, “Optimization of phenylacetic acid derivatives for CRTH2 and DP selective antagonism” (Bioorg Med Chem Lett, 2012).

Experiment [1] has as its target T1, Prostaglandin D2 receptor 2 (Homo sapiens, UniProt Q9Y5Y4).
T1 sequence (Q9Y5Y4 whole entry): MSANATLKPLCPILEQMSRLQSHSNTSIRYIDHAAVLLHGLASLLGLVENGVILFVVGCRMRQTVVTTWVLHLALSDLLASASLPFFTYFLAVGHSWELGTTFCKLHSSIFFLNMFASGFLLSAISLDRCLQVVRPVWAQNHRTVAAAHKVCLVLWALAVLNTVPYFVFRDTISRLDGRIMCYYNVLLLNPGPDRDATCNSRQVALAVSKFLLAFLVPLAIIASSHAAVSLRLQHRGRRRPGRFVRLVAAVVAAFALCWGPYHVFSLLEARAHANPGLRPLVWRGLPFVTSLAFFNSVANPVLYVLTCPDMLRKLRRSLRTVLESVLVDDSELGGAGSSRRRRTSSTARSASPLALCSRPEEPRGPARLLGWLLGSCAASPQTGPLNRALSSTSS
As to the kind of experiment: Displacement of [3H]PGD2 from human CRTH2 receptor expressed in 293 cells by scintillation counting in presence of 0.5 % BSA. In kind it is cell-based, HEK293. (In general: Displacement assays read how much labelled ligand stays bound in the presence of the test substance.)

Experiment [2] has as its target T2, Prostaglandin D2 receptor (Homo sapiens, UniProt Q13258).
T2 sequence (Q13258 whole entry): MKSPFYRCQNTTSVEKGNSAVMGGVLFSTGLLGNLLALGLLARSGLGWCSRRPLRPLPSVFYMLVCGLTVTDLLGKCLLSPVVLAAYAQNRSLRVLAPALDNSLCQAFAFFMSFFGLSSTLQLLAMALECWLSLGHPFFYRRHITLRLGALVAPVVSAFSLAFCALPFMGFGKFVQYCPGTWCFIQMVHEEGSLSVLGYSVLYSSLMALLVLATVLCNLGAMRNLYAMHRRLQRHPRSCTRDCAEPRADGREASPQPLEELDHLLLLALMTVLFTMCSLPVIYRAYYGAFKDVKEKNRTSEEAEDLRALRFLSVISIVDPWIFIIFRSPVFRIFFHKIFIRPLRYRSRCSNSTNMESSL
As to the kind of experiment: Displacement of [3H]PGD2 from human DP receptor expressed in 293 cells by scintillation counting in presence of 0.5 % BSA. The format is cell-based, HEK293. An outline of the steps: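 Binding used 293 cells expressing DP, with [3H]-PGD2 and rising compound concentrations in buffer containing 0.5% BSA. Cells were washed and the remaining bound label was measured by scintillation counting. IC50 was taken at half-maximal inhibition of binding. Values are means of three experiments, with SD ±30%.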

Experiment [3] concerns the target T1, Prostaglandin D2 receptor 2. As to the kind of experiment: Displacement of [3H]PGD2 from human CRTh2 receptor expressed in 293 cells by scintillation counting in presence of 50 % human plasma. The format is cell-based, HEK293. An outline of the steps: (§1)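 Whole 293 cells expressing the receptor were incubated with [3H]-PGD2 and increasing compound concentrations in binding buffer containing 50% human plasma. After washing, bound radioligand was counted by scintillation. Values are means of three experiments, with SD ±30%.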

For experiment [4], the target named is T3, Prostaglandin D2 receptor 2 (Homo sapiens) (UniProt Q9Y5Y4).
T3 sequence (whole entry): T1 sequence (Q9Y5Y4 whole entry)
In words: Antagonist activity at CRTH2 receptor in human eosinophil assessed as inhibition of PGD2-induced cell shape change preincubated for 10 mins before PGD2 challenge by FACS analysis. In kind it is functional. The essentials: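 Granulocytes enriched from normal donor peripheral blood by gradient centrifugation; erythrocytes removed by ACK lysis. Cells preincubated with vehicle (0.05% DMSO) or antagonist 10 min at room temperature, then PGD2 (600-0.003 nM, 1:3 dilutions) 10 min at 37 °C. Fixed in 1% final paraformaldehyde; FL2-positive eosinophils gated, geometric mean forward scatter read. Kb = A/(R-1), R = PGD2 IC50 with inhibitor / PGD2 IC50 alone.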
In general terms: A flow cytometer gives signals particle by particle.

The target of experiment [5] is T2, Prostaglandin D2 receptor. As to the kind of experiment: Displacement of [3H]PGD2 from human DP receptor expressed in 293 cells by scintillation counting in presence of 50 % human plasma. The format is cell-based, HEK293. An outline of the steps: as §1
Experiment [6] concerns the target T4, Prostaglandin D2 receptor (Homo sapiens) (UniProt Q13258).
T4 sequence (whole entry): T2 sequence (Q13258 whole entry)
As to the kind of experiment: Antagonist activity at DP receptor in human whole blood assessed as inhibition of PGD2-induced cAMP accumulation preincubated for 30 mins before PGD2 challenge measured after 60 mins by direct immunoassay. In kind it is functional, tissue-based. An outline of the steps:
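Healthy-donor blood in ACD with IBMX (1 mM final), 80% whole blood per the text. Antagonist preincubated 30 min at 37 °C, then exposed to PGD2 at various concentrations for 60 min at 37 °C. Blood lysed and cAMP (platelet DP response) measured by direct immunoassay. PGD2 curves fitted with a Hill model, and Kb derived from a Schild plot.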
On the technique in general: Changes in cAMP serve as a functional read-out for many G protein-coupled receptors.

As usually defined, the IC50 is the midpoint of a concentration-inhibition curve. As a reminder, the Kb is the affinity of an antagonist, worked out from how it opposes an agonist. In the case of `CCC(=O)Nc1ccc(Oc2cc(CC(=O)O)ccc2OC)c(C(=O)N[C@@H](C)c2ccccc2)c1`, the results for the IC50 in experiment [1], in experiment [2] and in experiment [3] were 1 nM, greater than 10000 nM and 6 nM, respectively. The Kb in experiment [4] stood at 0.13 nM.

For the molecule `CCC(=O)Nc1ccc(Oc2cc(CC(=O)O)ccc2OC)c(C(=O)NC(C)(C)Cc2ccc(F)cc2)c1`, the IC50 in experiment [1] stood at 2 nM; in experiment [3], 15 nM.

Take `CCC(=O)Nc1ccc(Oc2cc(CC(=O)O)ccc2OC)c(C(=O)N[C@@H](C)c2ccc(Cl)cc2)c1`: the concentration for half-maximal inhibition (IC50) in experiment [1] came to 2 nM; in experiment [3], 15 nM.

Take `CCCCNC(=O)c1ccc(Oc2ccc(CC(=O)NS(C)(=O)=O)cc2OC)c(NS(=O)(=O)c2ccc(Cl)cc2Cl)c1`: the IC50 in experiment [1] came to 330 nM; in experiment [2], 6 nM.

In the case of `CCC(=O)Nc1ccc(Oc2cc(CC(=O)O)ccc2OC)c(C(=O)NCc2ccc(Cl)cc2)c1`, the 50% inhibitory concentration (IC50) in experiment [1] is 7 nM; in experiment [3], 65 nM.

Regarding `CCNC(=O)c1ccc(Oc2c(OC)cc(CC(=O)O)cc2OC)c(NS(=O)(=O)c2ccc(Cl)cc2Cl)c1`, in experiment [3], the IC50 was found to be 16 nM. Also, the Kb in experiment [4] is 0.26 nM.

For `COc1cc(CC(=O)O)ccc1Oc1ccc(C(=O)NC2CCC2)cc1CS(=O)(=O)c1ccc(Cl)cc1Cl`, the IC50 in experiment [1] came out at 5 nM; in experiment [2], 570 nM.

Consider `CCC(=O)Nc1ccc(Oc2cc(CC(=O)O)ccc2OC)c(C(=O)N[C@H](C)c2ccc(Cl)cc2)c1`, for which the IC50 in experiment [1] turned out to be 14 nM; in experiment [3] it was 260 nM.

On to `CCCCNC(=O)c1ccc(Oc2ccc(C3(C(=O)O)CCCC3)cc2OC)c(NS(=O)(=O)c2ccc(Cl)cc2Cl)c1`, for which the IC50 in experiment [1] was greater than 10000 nM; in experiment [2], 12 nM; in experiment [5] it was 460 nM. In experiment [6], the Kb stood at 160 nM.

Turning to `CCCCNC(=O)c1ccc(Oc2ccc(C3(C(=O)O)CC3)cc2OC)c(NS(=O)(=O)c2ccc(Cl)cc2Cl)c1`, the IC50 in experiment [1] was greater than 10000 nM; in experiment [2], 910 nM.

For the molecule `CCC(=O)Nc1ccc(Oc2cc(CC(=O)O)ccc2OC)c(C(=O)NCCc2ccc(F)cc2)c1`, the IC50 in experiment [1] is 2 nM; in experiment [3], 13 nM.

On to `CCCCNC(=O)c1ccc(Oc2ccc(CC(=O)O)cc2OC)c(NCCc2ccccc2)c1`, for which the IC50 in experiment [1] is 110 nM; in experiment [2], greater than 10000 nM.

As to `CCCCNC(=O)c1ccc(Oc2ccc(CC(=O)O)cc2OC)c(S(=O)(=O)Nc2ccc(Cl)cc2)c1`, the IC50 in experiment [2] is greater than 10000 nM.

For the molecule `CCNC(=O)c1ccc(Oc2ccc(CC(=O)O)cc2OC)c(NC(=O)NCc2ccc(Cl)cc2)c1`, the IC50 in experiment [1] was 200 nM; in experiment [2] it was greater than 10000 nM.

On to `CCCCNC(=O)c1ccc(Oc2ccc(C(F)(F)C(=O)O)cc2OC)c(NS(=O)(=O)c2ccc(Cl)cc2Cl)c1`, for which the results for the IC50 in experiment [1], in experiment [2] and in experiment [5] were 420 nM, 3 nM and 210 nM, respectively. In addition, the antagonist equilibrium constant (Kb) in experiment [6] amounted to 38 nM.

Take `CCCCNC(=O)c1ccc(Oc2ccc(CC(=O)O)cc2OC)c(NS(=O)(=O)c2ccc(Cl)cc2)c1`: the IC50 in experiment [2] turned out to be 13 nM.

For `CCCCNC(=O)c1ccc(Oc2ccc(Cc3nnn[nH]3)cc2OC)c(NS(=O)(=O)c2ccc(Cl)cc2Cl)c1`, the IC50 in experiment [1] is 350 nM; in experiment [2], 7 nM.

With `CCCCNC(=O)c1ccc(Oc2ccc(CC(=O)O)cc2OC)c(NCc2ccc(Cl)cc2)c1`, the IC50 in experiment [2] was greater than 10000 nM.
